Variants at the floor of the assay were thinned out.
B1: tRNA (parent)
chain: GUUCCGUUGGCGUAAUGGUAACGCGUCUCCCUCCUAAGGAGAAGACUGCGGGUUCGAGUCCCGUACGGAACG

Variants of: B1
Test: yeast fitness relative to wild type (ratio to wild type); higher = fitter; tRNA-Arg(CCU), competitive growth, 37 C, YPD
Procedure, shortened: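 A pool of Saccharomyces cerevisiae strains, each with a tRNA-Arg(CCU) gene variant at the native genomic locus, was competed in YPD at 37°C for 24 hours across six parallel replicates. The variants had been chemically synthesised at a 3% per-site mutation rate over 69 sites, and gene amplicons before and after competition were read by 100-nucleotide paired-end sequencing. Darwinian fitness relative to wild type rested on changes in genotype frequencies. Genotypes required ≥ 100 starting reads, and estimates < 0.5 were set to 0.5.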

Variant	yeast fitness
GUUUCGUUGGCGUAAUGGUAAGGCGUCUCCCUACUCAGGAGAGGACUGCGGGUUGGAGUCCCGUACGGAACG [C4U C22G C33A A36C A43G C55G]	0.742
GUUUCGUUGGCGUAAUGGUAAUGCGUCUCCCUUCUAAGGAGCAGACUGCGGGUUCGGGUCCCGUACGGAACG [C4U C22U C33U A42C A57G]	≤ 0.5
GUUUCGUUGGUGUAAUGGUAACGCGUCUCCCUCCUAAGGAGAACACUGUGGGUUCGAGUCCCGUACGGAUCG [C4U C11U G44C C49U A70U]	≤ 0.5
GUUUCGUUGGGGUAAUGGUAACGCGUCUCCCUCCUAAGGAGAAGACUGCGGGUUCCAGUCCCGUACGGAACG [C4U C11G G56C]	≤ 0.5
GUUUCGUUGGCGUAAUGGUAAGGCGUCCCCCUCCUAAGGAGAAGACUGCGGGUUCGAGCCCCGUACGGAACG [C4U C22G U28C U59C]	≤ 0.5
GUUUCGUUGGCGUAAUGGUAAGGCGUCACCCUCCUUAGGAGAAGACUGCGGGUUCGAGUCCCGUAUGGAACG [C4U C22G U28A A36U C66U]	≤ 0.5
GUUUCGUUGGUGUAAUGGUAACGCGUCUCCGUCCUAAGGAGAAGAAUGCGGGUUCGAGUCCCCUUCGGAACG [C4U C11U C31G C46A G63C A65U]	≤ 0.5
GUUUCGUUGGCGUAAUGGUAACGAGUCUCCCUCCUAAGGAGAAGACUGCGGGUUCGAGUCCCGUACGGAACG [C4U C24A]	0.574
GUUUCGUUGGCGUAAUGGUAACGAGUCUCCCUCCUAAGGAGAGGACUGCGGGUUCGAGUCCCCUACGGAACG [C4U C24A A43G G63C]	≤ 0.5
GUUUCGUUGGUGUAAUGGUAACGCGUCUCCCUCCUAAGGAGAACACUGCGGGUUCGAGUCCCGUACGGAACG [C4U C11U G44C]	0.702
GUUUCGUUGGUGUAAUGGUAACGCGUCUCCCUUCUAAGGAGAAGACUGCGGGUUCGAGUCCCGUACGGAACG [C4U C11U C33U]	0.575
GUUUCGUUGGCGUAAUGGUAACGGGUCUCCCUCCUCAGGAGAAGACUGCGGGUUCGAGUCCCGUACGGACCG [C4U C24G A36C A70C]	≤ 0.5
GUUUCGUUGGCGUAAUGGUAAUGCGUCUCCCUCCUAAGGAGAAGACUGCGGGUUCGAGUCCUGUACGGAACG [C4U C22U C62U]	0.62
GUUUCGUUGGCGUAAUGGUAAUGCGUUUCCCUCCUAAGGAGAAGACUGCGGGUUCGACUCCCGUACGGAACG [C4U C22U C27U G58C]	≤ 0.5
GUUUCGUUGGUGCAAUGGUAACGCGUCUCCCUGCUAAGGCGAAGACUGCGGGUUCGAGUCCCGUACGGAACG [C4U C11U U13C C33G A40C]	≤ 0.5
GUUUCGUUGGCGUAAUGGUAAGGCGUUUCCCUCCUAAGGAGAAGACUGCAGGUUCGAGUCCCAUACGGAACG [C4U C22G C27U G50A G63A]	≤ 0.5
GUUUCGUUGGCGUAAUGGUAAUGCGUCUCCCUCCUAAGGAGAAGGCUGCGGGUUCGAGUCCCGUAGGGAACG [C4U C22U A45G C66G]	≤ 0.5
GUUUCGUUGGUGUAAUGGUAACGCGUCUCCCUCCUAAGGAGAAGUCUGCGGGUUCGUGUCCCGUACGGAACG [C4U C11U A45U A57U]	0.655
GUUUCGUUGGCGUAAUGGUAAGGCGUCUGCAUCCUAAGGAGAAGACUGCGGGUUCGAGUCCCGUACGGCACG [C4U C22G C29G C31A A69C]	≤ 0.5

Variant	yeast fitness
GUUUCGUUGGCGUAAUGGUAAGGCGUCUCCCUCCUAAGGAGAAGACUGCGGGUUCGAGCCCCGUACGGAACG [C4U C22G U59C]	0.712
GUUUCGUUGGCGUAAUGGUAAGGCGUCACCCUCCUUAGGAGAAGACUGCGGGUUCGAGUCCCGUUCGGAACG [C4U C22G U28A A36U A65U]	≤ 0.5
GUUUCGUUGGUGUAAUGGUAAGGCGUCUCCCUCCUAAGGAGAAGACUGCGGGUUCGAGUCCCGUACGGAACG [C4U C11U C22G]	0.629
GUUUCGUUGGCGUAAUGGUAACGAGUCUCCCUCCUAAGGAGAACACUGCCGGUGCGAGUCGCGUACGGAACG [C4U C24A G44C G50C U54G C61G]	≤ 0.5
GUUUCGUUGGCGUAAUGGUAACGAGUCUCCCUCCUAAGGAGAAGACUGCGGGUUCGUGUACCGUACGCAACG [C4U C24A A57U C60A G68C]	≤ 0.5
GUUUCGUUGGUGUAAUGGUAACGCGUCUCGCUCCUAAGGAGAAGACUGCGGGUUCGAGUCCCGUACGGAACG [C4U C11U C30G]	≤ 0.5
GUUUCGUUGGCGUAAUGGUAAUACGUCUCCCUCCUAAGGAGAAGACUGCGGGUUCGAGUCCCGUACGGAACG [C4U C22U G23A]	≤ 0.5
GUUUCGUUGGUGUAAUGGUAACGCCUCUCCCUCCUAAGGAAAAGACUGCGGGUUCGAGUCCCGUACGGAACG [C4U C11U G25C G41A]	0.706
GUUUCGUUGGCGUAAUGGUAAUGCGUCUCCCUCCUAAGGAGAAGACUGCGGGUUCGAGUCCCGUACGGAACG [C4U C22U]	0.76
GUUUCGUUGGUGUAAUGGUAACGCCUCUCCCUCCUAAGGAGAAGACUGCGGGUUCGAGUCCCGUACGGAACG [C4U C11U G25C]	0.747
GUUUCGUUGGCGUAAUGGUAAGGCGUCUCCCUCCUAAGGAGGAGACUGCGGGUUCGAGUCCCGUACGGAACG [C4U C22G A42G]	0.695
GUUUCGUUGGCGUAAUGGUAAGGCGUCACCCUCCUUAGGAGAAGACUGCGAGUUCGAGUCCCGUACGGAACG [C4U C22G U28A A36U G51A]	≤ 0.5
GUUUCGUUGGUGUAAUGGUAACGCGUCUCCCUCCAAAGGAGAAGACUGCGGGUUCGAGUCCCGUACGGAACG [C4U C11U U35A]	0.523
GUUUCGUUGGCGUAAUGGUAACGAGUCUCGCUCCUAAGGAGAAGACUGCGGGUUCGAGUCCCGUUAGGAACG [C4U C24A C30G A65U C66A]	≤ 0.5
GUUUCGUUGGUGUAAUGGUAACGCGUCUCCCUCGUAAGGCGAAGACUGCGCGUUCGAGUCCCGUACGGAACG [C4U C11U C34G A40C G51C]	0.534
GUUUCGUUGGCGUAAUGGUAAGGCGUCACCCUCCUUAGGAGAAGACUGCGGGUUGGAGUCCUGUACGGAACG [C4U C22G U28A A36U C55G C62U]	≤ 0.5
GUUUCGUUGGUGUAAUGGUAAGGCGUCUCCCUCCUAAGGAGAAGUCUGCGGGUUCGAGUCCCGUACGGAACG [C4U C11U C22G A45U]	≤ 0.5
GUUUCGUUGGCGUAAUGGUAACGAGUCUCCCUCCUAAGGAGAAGACGGCGGGUUCGAGCCCCGUACGGAACG [C4U C24A U47G U59C]	≤ 0.5
GUUUCGUUGGUGUAAUGGUAACGCGUCUCCCUCCUAAGGAGAUGACUGCGGGUUGGAGUCCCGUACGGAACG [C4U C11U A43U C55G]	≤ 0.5

From the RNAGym collection of RNA variant scans (doi:10.1126/science.aae0568)
